Values belong to the compound of their own block, whether it stands above or below them.
Columns and labels:
[1] = Oral bioavailability in Sprague-Dawley rat at 2 mg/kg; type: ADME, organism-based; settings: in vivo
[2] = Half life in Beagle dog at 1 mg/kg, iv and 2 mg/kg, po; type: ADME, organism-based, Canis lupus familiaris; settings: in vivo
[3] = Intrinsic clearance in monkey liver microsomes; type: ADME, Macaca mulatta, Microsome; settings: rhesus monkey, read-out: CLH
[4] = Plasma clearance in Sprague-Dawley rat at 1 mg/kg, iv and 2 mg/kg, po; type: ADME, organism-based
[5] = Intrinsic clearance in dog liver microsomes; type: ADME, Canis lupus familiaris; settings: read-out: CLH
[6] = Intrinsic clearance in rat liver microsomes; type: ADME; settings: read-out: CLH
[7] = target: T1, Beta-3 adrenergic receptor (Homo sapiens, UniProt P13945); experiment: Agonist activity at human beta-3 adrenergic receptor expressed in CHO cells assessed as increase in intracellular cAMP accumulation after 30 mins by time-resolved fluorescence assay; type: functional, cell-based
In short: (§1)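 CHO cells stably transfected with cloned β3-AR, harvested after 3 days subculture with enzyme-free dissociation, 6000 cells in HBSS with 5 mM HEPES, 0.1% BSA and 0.6 mM IBMX. Ligand at 10⁻¹⁰ to 10⁻⁵ M final, 30 min room temperature with labeled cAMP antibody; LANCE TR-FRET read after 1 h detection, cAMP from standard curve.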

[8] = Lipophilicity, log D of the compound at pH 7.3; type: physicochemical; settings: buffer
[9] = target: Beta-3 adrenergic receptor (Rattus norvegicus, UniProt P26255); experiment: Agonist activity at rat beta-3 adrenergic receptor expressed in CHO cells assessed as increase in intracellular cAMP accumulation after 30 mins by time-resolved fluorescence assay; type: functional, cell-based; in short: as §1
[10] = Fraction unbound in Sprague-Dawley rat plasma at 1 mg/kg, iv and 2 mg/kg, po; type: ADME, organism-based; settings: Sprague-Dawley, plasma
[11] = target: Beta-3 adrenergic receptor (Macaca mulatta) (UniProt Q28524); experiment: Agonist activity at rhesus monkey beta-3 adrenergic receptor expressed in CHO cells assessed as increase in intracellular cAMP accumulation at 10^-10 to 10^-5 M after 30 mins by time-resolved fluorescence assay relative to R-(-)isoproterenol; type: functional, cell-based; in short: as §1
[12] = target: Voltage-gated inwardly rectifying potassium channel KCNH2 (Homo sapiens, UniProt Q12809); experiment: Inhibition of human ERG
[13] = target: Beta-2 adrenergic receptor (Homo sapiens, UniProt P07550); experiment: Displacement of [125I]-cyanopindolol from recombinant human beta-2 adrenergic receptor expressed in CHO cell membranes after 1 hr by scintillation counting analysis
Plasma [14] = experiment: Unbound plasma concentration in acetic acid-induced Sprague-Dawley rat bladder hyperactivity model at 1 mg/kg, iv administered as 1 to 2 hrs infusion; type: ADME, organism-based; parameters: dose 1 mg/kg, route intravenous; settings: in vivo
Plasma [15] = experiment: Unbound plasma concentration in acetic acid-induced Sprague-Dawley rat bladder hyperactivity model at 10 mg/kg, iv administered as 1 to 2 hrs infusion; type: ADME, organism-based; parameters: dose 10 mg/kg, route intravenous; settings: in vivo
[16] = Intrinsic clearance in human liver microsomes; type: ADME; settings: read-out: CLH
[17] = target: Sodium-dependent serotonin transporter (Homo sapiens, UniProt P31645); experiment: Inhibition of human SERT expressed in HEK293 cells incubated for 30 mins prior to fluorescent substrate addition measured after 30 mins by fluorescent dye uptake assay; type: cell-based
In short: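 HEK293 stably expressing human SERT, 20000 cells/well plated overnight at 37 °C, then in HBSS with 20 mM HEPES and 0.1% BSA. Compound added from 100× DMSO stock, 30 min at 37 °C, then fluorescent transporter substrate for 30 more min. Fluorescence read at 440/520 nm, normalized to DMSO (0%) and 10 μM fluoxetine (100%), four-parameter fit for IC50.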

[18] = target: Voltage-dependent L-type calcium channel subunit alpha-1C (Homo sapiens, UniProt Q13936); experiment: Displacement of [3H]-diltiazem from human CaV1.2
Cytochrome P450 2C9 = Cytochrome P450 2C9 (Homo sapiens, UniProt P11712); experiment: Inhibition of CYP2C9 in human liver microsomes assessed as diclofenac alpha'-hydroxylation; type: ADME
Rattus norvegicus [19] = experiment: Reduction of micturition pressure at 27 uM unbound plasma level in acetic acid-induced Sprague-Dawley rat bladder hyperactivity model at 10 mg/kg, iv administered as 1 to 2 hrs infusion relative to vehicle-treated control; type: functional; parameters: scale not given: the % may be the effect or the level left
Homo sapiens = species on record: Homo sapiens; experiment: Selectivity ratio of IC50 for human SERT to EC50 for human beta-3 adrenergic receptor
[20] = target: Beta-3 adrenergic receptor (Rattus norvegicus) (UniProt P26255); experiment: Agonist activity at rat beta-3 adrenergic receptor expressed in CHO cells assessed as increase in intracellular cAMP accumulation at 10^-10 to 10^-5 M after 30 mins by time-resolved fluorescence assay relative to R-(-)isoproterenol; type: functional, cell-based; in short: as §1
[21] = target: Beta-3 adrenergic receptor (Canis lupus familiaris) (UniProt O02662); experiment: Agonist activity at dog beta-3 adrenergic receptor expressed in CHO cells assessed as increase in intracellular cAMP accumulation at 10^-10 to 10^-5 M after 30 mins by time-resolved fluorescence assay relative to R-(-)isoproterenol; type: functional, cell-based; in short: as §1
[22] = target: T1, Beta-3 adrenergic receptor; experiment: Agonist activity at human beta-3 adrenergic receptor expressed in CHO cells assessed as increase in intracellular cAMP accumulation at 10^-10 to 10^-5 M after 30 mins by time-resolved fluorescence assay relative to R-(-)isoproterenol; type: functional, cell-based; in short: as §1
[23] = Apparent permeability in MDCK2 cells; type: ADME, cell-based, Canis lupus familiaris, MDCK-II; settings: dog, MDCK
[24] = Plasma clearance in rhesus monkey at 1 mg/kg, iv and 2 mg/kg, po; type: ADME, organism-based, Macaca mulatta
[25] = target: Beta-3 adrenergic receptor (Canis lupus familiaris, UniProt O02662); experiment: Agonist activity at dog beta-3 adrenergic receptor expressed in CHO cells assessed as increase in intracellular cAMP accumulation after 30 mins by time-resolved fluorescence assay; type: functional, cell-based; in short: as §1
Cytochrome P450 3A4 = Cytochrome P450 3A4 (Homo sapiens, UniProt P08684); experiment: Inhibition of CYP3A4 in human liver microsomes assessed as testosterone 6beta-hydroxylation; type: ADME
Rattus norvegicus [26] = experiment: Reduction of micturition pressure in iv dosed acetic acid-induced Sprague-Dawley rat bladder hyperactivity model administered as 1 to 2 hrs infusion; type: functional, organism-based
[27] = Oral bioavailability in rhesus monkey at 2 mg/kg; type: ADME, organism-based, Macaca mulatta; settings: in vivo
Plasma [28] = experiment: Unbound plasma concentration in acetic acid-induced Sprague-Dawley rat bladder hyperactivity model at 3 mg/kg, iv administered as 1 to 2 hrs infusion; type: ADME, organism-based; parameters: dose 3 mg/kg, route intravenous; settings: in vivo
[29] = Oral bioavailability in Beagle dog at 2 mg/kg; type: ADME, organism-based, Canis lupus familiaris; settings: in vivo
[30] = target: Beta-1 adrenergic receptor (Homo sapiens, UniProt P08588); experiment: Displacement of [125I]-cyanopindolol from recombinant human beta-1 adrenergic receptor expressed in CHO cell membranes after 1 hr by scintillation counting analysis
[31] = target: Beta-3 adrenergic receptor (Macaca mulatta, UniProt Q28524); experiment: Agonist activity at rhesus monkey beta-3 adrenergic receptor expressed in CHO cells assessed as increase in intracellular cAMP accumulation after 30 mins by time-resolved fluorescence assay; type: functional, cell-based; in short: as §1
[32] = Plasma clearance in Beagle dog at 1 mg/kg, iv and 2 mg/kg, po; type: ADME, organism-based, Canis lupus familiaris
[33] = Half life in Sprague-Dawley rat at 1 mg/kg, iv and 2 mg/kg, po; type: ADME, organism-based; settings: in vivo
[34] = Fraction unbound in rhesus monkey plasma at 1 mg/kg, iv and 2 mg/kg, po; type: ADME, organism-based, Macaca mulatta
[35] = Half life in rhesus monkey at 1 mg/kg, iv and 2 mg/kg, po; type: ADME, organism-based, Macaca mulatta; settings: in vivo
Cytochrome P450 2D6 = Cytochrome P450 2D6 (Homo sapiens, UniProt P10635); experiment: Inhibition of CYP2D6 in human liver microsomes assessed as dextromethorphan O-demethylation; type: ADME
[36] = Fraction unbound in Beagle dog plasma at 1 mg/kg, iv and 2 mg/kg, po; type: ADME, organism-based, Canis lupus familiaris
[37] = target: Sodium channel protein type 5 subunit alpha (Homo sapiens, UniProt Q14524); experiment: Inhibition of human NaV1.5
Rattus norvegicus [38] = experiment: Reduction of micturition pressure at 1.2 uM unbound plasma level in acetic acid-induced Sprague-Dawley rat bladder hyperactivity model at 10 mg/kg, iv administered as 1 to 2 hrs infusion relative to vehicle-treated control; type: functional; parameters: scale not given: the % may be the effect or the level left
[39] = Fraction unbound in rhesus monkey plasma at 3 mg/kg, iv; type: ADME, organism-based, Macaca mulatta; parameters: dose 3 mg/kg, route intravenous
[40] = Half life in rhesus monkey at 3 mg/kg, iv; type: ADME, organism-based, Macaca mulatta; parameters: dose 3 mg/kg, route intravenous; settings: in vivo
[41] = Half life in Sprague-Dawley rat at 3 mg/kg, iv; type: ADME, organism-based; parameters: dose 3 mg/kg, route intravenous; settings: in vivo
[42] = Half life in Beagle dog at 3 mg/kg, iv; type: ADME, organism-based, Canis lupus familiaris; parameters: dose 3 mg/kg, route intravenous; settings: in vivo
[43] = Fraction unbound in Beagle dog plasma at 3 mg/kg, iv; type: ADME, organism-based, Canis lupus familiaris; parameters: dose 3 mg/kg, route intravenous
[44] = Fraction unbound in Sprague-Dawley rat plasma at 3 mg/kg, iv; type: ADME, organism-based; parameters: dose 3 mg/kg, route intravenous
[45] = Plasma clearance in rhesus monkey at 3 mg/kg, iv; type: ADME, organism-based, Macaca mulatta; parameters: dose 3 mg/kg, route intravenous
[46] = Plasma clearance in Beagle dog at 3 mg/kg, iv; type: ADME, organism-based, Canis lupus familiaris; parameters: dose 3 mg/kg, route intravenous
[47] = Oral bioavailability in rhesus monkey at 10 mg/kg; type: ADME, organism-based, Macaca mulatta; settings: in vivo
[48] = Plasma clearance in Sprague-Dawley rat at 3 mg/kg, iv; type: ADME, organism-based; parameters: dose 3 mg/kg, route intravenous

Sequence of Cytochrome P450 3A4 (P08684 whole entry, the tested form may be a part): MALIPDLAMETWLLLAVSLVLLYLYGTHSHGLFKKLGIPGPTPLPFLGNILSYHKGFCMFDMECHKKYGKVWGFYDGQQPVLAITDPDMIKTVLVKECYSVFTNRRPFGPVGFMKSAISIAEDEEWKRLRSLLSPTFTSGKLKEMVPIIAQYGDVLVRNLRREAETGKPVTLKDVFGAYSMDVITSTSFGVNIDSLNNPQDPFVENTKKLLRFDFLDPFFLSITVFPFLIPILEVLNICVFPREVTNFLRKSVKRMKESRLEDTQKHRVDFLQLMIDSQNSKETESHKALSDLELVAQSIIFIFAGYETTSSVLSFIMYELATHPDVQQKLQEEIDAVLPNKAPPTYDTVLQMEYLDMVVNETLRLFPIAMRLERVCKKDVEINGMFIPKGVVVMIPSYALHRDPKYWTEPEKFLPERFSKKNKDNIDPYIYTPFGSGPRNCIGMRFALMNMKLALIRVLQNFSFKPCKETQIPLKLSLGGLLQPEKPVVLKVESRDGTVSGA
Sequence of Voltage-dependent L-type calcium channel subunit alpha-1C (Q13936 whole entry): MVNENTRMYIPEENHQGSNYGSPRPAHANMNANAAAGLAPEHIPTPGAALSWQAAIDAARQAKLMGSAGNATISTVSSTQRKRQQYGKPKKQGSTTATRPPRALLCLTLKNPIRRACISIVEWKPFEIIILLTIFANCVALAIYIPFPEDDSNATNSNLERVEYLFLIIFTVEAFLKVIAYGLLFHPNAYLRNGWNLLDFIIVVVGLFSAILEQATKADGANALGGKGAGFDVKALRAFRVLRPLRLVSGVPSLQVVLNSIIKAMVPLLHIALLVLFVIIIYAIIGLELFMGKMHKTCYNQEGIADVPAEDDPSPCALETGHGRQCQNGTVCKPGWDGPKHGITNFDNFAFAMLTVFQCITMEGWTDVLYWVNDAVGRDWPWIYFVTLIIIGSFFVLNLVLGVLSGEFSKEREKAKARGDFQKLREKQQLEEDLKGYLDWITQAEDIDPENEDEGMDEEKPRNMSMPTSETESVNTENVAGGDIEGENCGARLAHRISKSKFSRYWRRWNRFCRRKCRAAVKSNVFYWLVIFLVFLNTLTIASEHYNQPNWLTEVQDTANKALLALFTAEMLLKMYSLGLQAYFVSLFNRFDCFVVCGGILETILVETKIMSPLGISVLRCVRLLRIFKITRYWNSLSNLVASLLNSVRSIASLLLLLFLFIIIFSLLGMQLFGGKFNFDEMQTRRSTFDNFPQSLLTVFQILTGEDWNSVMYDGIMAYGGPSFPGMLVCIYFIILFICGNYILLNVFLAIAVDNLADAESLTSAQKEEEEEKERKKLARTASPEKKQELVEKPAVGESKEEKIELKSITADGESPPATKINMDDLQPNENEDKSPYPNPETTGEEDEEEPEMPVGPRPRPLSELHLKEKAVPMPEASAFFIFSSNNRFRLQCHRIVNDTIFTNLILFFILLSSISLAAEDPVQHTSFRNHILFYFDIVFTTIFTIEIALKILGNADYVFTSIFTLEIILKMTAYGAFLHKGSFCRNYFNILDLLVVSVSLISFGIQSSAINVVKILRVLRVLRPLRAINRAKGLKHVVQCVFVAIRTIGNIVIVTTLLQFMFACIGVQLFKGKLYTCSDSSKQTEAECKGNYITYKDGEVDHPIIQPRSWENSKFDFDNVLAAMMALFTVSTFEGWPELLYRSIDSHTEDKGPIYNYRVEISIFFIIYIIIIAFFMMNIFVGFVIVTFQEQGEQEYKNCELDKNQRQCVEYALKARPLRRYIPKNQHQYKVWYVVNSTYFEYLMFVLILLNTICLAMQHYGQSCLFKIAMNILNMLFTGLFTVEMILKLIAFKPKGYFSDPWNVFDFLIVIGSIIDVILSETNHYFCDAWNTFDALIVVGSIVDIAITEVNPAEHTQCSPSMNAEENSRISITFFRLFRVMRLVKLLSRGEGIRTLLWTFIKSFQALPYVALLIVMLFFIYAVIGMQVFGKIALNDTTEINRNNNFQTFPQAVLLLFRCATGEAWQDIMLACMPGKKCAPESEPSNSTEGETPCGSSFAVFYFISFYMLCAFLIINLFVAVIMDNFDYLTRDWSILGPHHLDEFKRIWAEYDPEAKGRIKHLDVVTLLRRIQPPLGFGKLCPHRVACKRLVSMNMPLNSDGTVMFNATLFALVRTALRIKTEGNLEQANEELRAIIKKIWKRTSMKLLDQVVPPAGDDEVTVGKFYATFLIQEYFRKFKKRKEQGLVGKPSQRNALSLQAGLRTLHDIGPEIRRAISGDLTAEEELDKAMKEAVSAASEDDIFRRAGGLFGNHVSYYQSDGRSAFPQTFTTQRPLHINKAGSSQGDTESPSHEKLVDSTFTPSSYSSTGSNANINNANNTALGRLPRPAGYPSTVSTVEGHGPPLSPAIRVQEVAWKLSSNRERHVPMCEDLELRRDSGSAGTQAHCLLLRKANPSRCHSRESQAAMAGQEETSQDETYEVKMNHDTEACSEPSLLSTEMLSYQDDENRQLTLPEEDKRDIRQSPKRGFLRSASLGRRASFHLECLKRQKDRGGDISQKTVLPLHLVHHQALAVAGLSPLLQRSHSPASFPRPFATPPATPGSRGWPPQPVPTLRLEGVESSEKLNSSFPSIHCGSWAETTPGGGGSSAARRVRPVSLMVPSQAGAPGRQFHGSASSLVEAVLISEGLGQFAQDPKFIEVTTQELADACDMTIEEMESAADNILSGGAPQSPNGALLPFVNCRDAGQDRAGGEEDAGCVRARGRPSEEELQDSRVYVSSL
Sequence of Sodium-dependent serotonin transporter (P31645 whole entry): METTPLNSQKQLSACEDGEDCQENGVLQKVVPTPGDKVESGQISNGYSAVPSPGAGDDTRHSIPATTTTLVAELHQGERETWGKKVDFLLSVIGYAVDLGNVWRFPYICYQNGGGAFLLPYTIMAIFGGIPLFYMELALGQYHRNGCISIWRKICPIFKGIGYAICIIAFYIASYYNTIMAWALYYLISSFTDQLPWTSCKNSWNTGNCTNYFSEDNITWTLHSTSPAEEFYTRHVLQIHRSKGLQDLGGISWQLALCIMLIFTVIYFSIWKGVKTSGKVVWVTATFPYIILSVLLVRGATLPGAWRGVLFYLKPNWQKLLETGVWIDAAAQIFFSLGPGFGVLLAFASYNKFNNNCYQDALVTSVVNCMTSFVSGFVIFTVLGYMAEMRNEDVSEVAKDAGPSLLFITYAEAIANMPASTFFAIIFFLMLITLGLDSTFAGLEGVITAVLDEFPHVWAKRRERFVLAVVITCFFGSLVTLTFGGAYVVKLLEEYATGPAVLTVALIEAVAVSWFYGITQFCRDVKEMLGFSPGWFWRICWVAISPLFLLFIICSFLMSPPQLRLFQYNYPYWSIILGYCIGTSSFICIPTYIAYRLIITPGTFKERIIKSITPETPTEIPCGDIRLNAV
Sequence of Beta-3 adrenergic receptor (Rattus norvegicus) (P26255 whole entry): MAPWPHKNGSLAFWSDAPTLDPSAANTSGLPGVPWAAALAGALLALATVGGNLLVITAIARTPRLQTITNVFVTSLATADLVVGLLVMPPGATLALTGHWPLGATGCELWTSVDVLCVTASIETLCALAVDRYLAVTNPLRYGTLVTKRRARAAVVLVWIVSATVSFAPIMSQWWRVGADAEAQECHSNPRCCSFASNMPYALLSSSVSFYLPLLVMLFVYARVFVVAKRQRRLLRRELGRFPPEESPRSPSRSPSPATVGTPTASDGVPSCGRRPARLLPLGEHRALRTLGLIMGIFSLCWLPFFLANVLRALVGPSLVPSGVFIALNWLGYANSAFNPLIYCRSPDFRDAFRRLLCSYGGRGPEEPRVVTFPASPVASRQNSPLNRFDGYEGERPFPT
Sequence of Beta-3 adrenergic receptor (Rattus norvegicus, UniProt P26255) (P26255 whole entry): as above
Sequence of Beta-3 adrenergic receptor (Canis lupus familiaris, UniProt O02662) (O02662 whole entry): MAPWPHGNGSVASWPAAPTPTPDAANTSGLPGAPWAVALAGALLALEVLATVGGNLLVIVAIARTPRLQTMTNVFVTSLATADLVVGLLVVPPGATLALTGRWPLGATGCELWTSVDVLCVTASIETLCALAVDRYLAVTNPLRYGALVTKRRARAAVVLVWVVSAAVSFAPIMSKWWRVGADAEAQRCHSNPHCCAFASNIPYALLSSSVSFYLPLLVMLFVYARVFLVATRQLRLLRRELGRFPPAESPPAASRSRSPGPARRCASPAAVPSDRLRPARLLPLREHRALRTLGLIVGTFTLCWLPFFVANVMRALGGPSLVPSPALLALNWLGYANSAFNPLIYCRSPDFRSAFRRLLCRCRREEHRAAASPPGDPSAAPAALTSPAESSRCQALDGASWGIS
Sequence of Beta-3 adrenergic receptor (Canis lupus familiaris) (O02662 whole entry): as above
Sequence of Cytochrome P450 2D6 (P10635 whole entry): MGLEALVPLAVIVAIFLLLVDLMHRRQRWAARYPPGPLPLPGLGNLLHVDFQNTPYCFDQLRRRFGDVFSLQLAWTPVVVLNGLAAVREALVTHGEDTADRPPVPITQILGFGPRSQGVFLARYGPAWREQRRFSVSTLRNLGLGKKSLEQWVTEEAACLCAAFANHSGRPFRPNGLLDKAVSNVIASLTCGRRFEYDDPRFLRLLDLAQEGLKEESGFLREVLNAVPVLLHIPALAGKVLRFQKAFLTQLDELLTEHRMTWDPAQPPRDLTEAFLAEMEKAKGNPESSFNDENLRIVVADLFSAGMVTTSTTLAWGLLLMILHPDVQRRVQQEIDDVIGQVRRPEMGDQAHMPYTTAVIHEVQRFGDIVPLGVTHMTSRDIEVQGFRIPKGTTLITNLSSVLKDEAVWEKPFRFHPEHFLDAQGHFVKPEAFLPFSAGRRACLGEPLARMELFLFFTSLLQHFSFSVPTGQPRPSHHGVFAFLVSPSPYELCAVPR

bioavailability [1]: 35%
half-life [2]: 8 h
CLint scaled [3]: 15.7 L/h/kg
clearance [4]: 1.44 L/h/kg
CLint scaled [5]: 1.86 L/h/kg
CLint scaled [6]: 3.3 L/h/kg
EC50 [7]: 0.0037 µM
logD [8]: 0.9
EC50 [9]: 0.434 µM
fraction unbound [10]: 0.36
Activity [11]: 93%
IC50 [13]: > 20 µM
Cp(f) (Plasma [14]): 2 µM
Cp(f) (Plasma [15]): 26.8 µM
CLint scaled [16]: 1.14 L/h/kg
IC50 [17]: 0.898 µM
IC50 (Cytochrome P450 2C9): > 100 µM
Ratio IC50/EC50 (Homo sapiens): 243
Activity [20]: 98%
Activity [21]: 86%
Activity [22]: 84%
Papp [23]: 60 nm/s
clearance [24]: 2.16 L/h/kg
EC50 [25]: 0.022 µM
IC50 (Cytochrome P450 3A4): > 100 µM
bioavailability [27]: 11%
Cp(f) (Plasma [28]): 7.6 µM
bioavailability [29]: 100%
IC50 [30]: > 20 µM
EC50 [31]: 0.0047 µM
clearance [32]: 2.04 L/h/kg
half-life [33]: 3 h
fraction unbound [34]: 1
half-life [35]: 4 h
IC50 (Cytochrome P450 2D6): > 100 µM
fraction unbound [36]: 0.7
Compound: O=C(Nc1ccc(C[C@@H]2CC[C@H]([C@H](O)c3cccnc3)N2)cc1)[C@@H]1CCc2ccnn21
IC50 [12]: > 30 µM
IC50 [18]: > 30 µM
Activity (Rattus norvegicus [19]): 69%
Activity (Rattus norvegicus [26]): Dose-dependent effect
IC50 [37]: > 30 µM

bioavailability [1]: 41%
half-life [2]: 6 h
CLint scaled [3]: 12.3 L/h/kg
clearance [4]: 1.98 L/h/kg
CLint scaled [5]: < 0.6 L/h/kg
CLint scaled [6]: < 0.9 L/h/kg
EC50 [7]: 0.00136 µM
logD [8]: 0.9
EC50 [9]: 0.0276 µM
fraction unbound [10]: 0.19
Activity [11]: 98%
IC50 [13]: > 20 µM
Cp(f) (Plasma [14]): 0.09 µM
Cp(f) (Plasma [15]): 1.17 µM
CLint scaled [16]: < 0.6 L/h/kg
IC50 [17]: 0.422 µM
IC50 (Cytochrome P450 2C9): > 100 µM
Activity [20]: 89%
Activity [21]: 82%
Activity [22]: 103%
Papp [23]: 130 nm/s
clearance [24]: 2.16 L/h/kg
EC50 [25]: 0.005 µM
IC50 (Cytochrome P450 3A4): > 100 µM
bioavailability [27]: 8%
Cp(f) (Plasma [28]): 0.26 µM
bioavailability [29]: 67%
IC50 [30]: > 20 µM
EC50 [31]: 0.002 µM
clearance [32]: 1.62 L/h/kg
half-life [33]: 2 h
fraction unbound [34]: 1
half-life [35]: 2 h
IC50 (Cytochrome P450 2D6): 78.8 µM
fraction unbound [36]: 0.7
Compound: O=C(Nc1ccc(C[C@@H]2CC[C@H]([C@H](O)c3cccnc3)N2)cc1)[C@@H]1CCc2scnc21
Activity (Rattus norvegicus [38]): 59%
IC50 [18]: > 30 µM
Activity (Rattus norvegicus [26]): Dose-dependent effect
IC50 [37]: > 30 µM

fraction unbound [39]: 0.02
half-life [40]: 9 h
half-life [41]: 8 h
logD [8]: 4.6
half-life [42]: 14 h
fraction unbound [43]: 0.02
fraction unbound [44]: 0.02
clearance [45]: 1.14 L/h/kg
clearance [46]: 1.2 L/h/kg
bioavailability [47]: 4%
clearance [48]: 3.72 L/h/kg
Compound: O=S(=O)(Nc1ccc(CCNC[C@H](O)c2cccnc2)cc1)c1ccc(-c2nc(-c3ccc(C(F)(F)F)cc3)cs2)cc1

Reference: ChEMBL document CHEMBL3124772, “Design, synthesis, and evaluation of conformationally restricted acetanilides as potent and selective β3 adrenergic receptor agonists for the treatment of overactive bladder” (J Med Chem, 2014)
